Measured values from ChEMBL document CHEMBL1671627, “Increasing trends in antimicrobial resistance among clinically important anaerobes and Bacteroides fragilis isolates causing nosocomial infections: emerging resistance to carbapenems” (2008).
In brackets after ≈: the same amount, converted by molar mass.

Tests used:
Format in all cases: functional
[1] = tested on: Peptostreptococcus anaerobius; assay: Antibacterial activity against beta-lactamase producing Peptostreptococcus anaerobius assessed as resistant isolates by CLSI agar dilution method in presence of clavulanate
In short: (§1)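 207 nonduplicate anaerobic blood isolates from patients with bloodstream infections at NTUH, collected January–December 2006. MICs were determined by agar dilution following CLSI guidelines. Inocula were applied with a Steers replicator onto supplemented Brucella blood agar and incubated 48 h at 35°C in an anaerobic chamber. MIC was the lowest concentration inhibiting growth. B. fragilis ATCC 25285, B. thetaiotaomicron ATCC 29741 and E. lentum ATCC 43055 served as controls in each run.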

Fusobacterium mortiferum [2] = assay: Antibacterial activity against Fusobacterium mortiferum assessed as resistant isolates by CLSI agar dilution method in presence of clavulanate; in short: as §1
Parvimonas micra [3] = assay: Antibacterial activity against beta-lactamase producing Micromonas micros assessed as susceptible isolates by CLSI agar dilution method in presence of clavulanate
In short: (§2)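 CLSI agar dilution MICs for anaerobic blood isolates (nonduplicate) collected from bloodstream-infection patients at a Taiwanese tertiary hospital, January–December 2006. Isolates were spotted by Steers replicator onto supplemented Brucella blood agar and incubated anaerobically for 48 h at 35°C. MIC was the lowest drug concentration inhibiting growth. Each run included B. fragilis ATCC 25285, B. thetaiotaomicron ATCC 29741 and E. lentum ATCC 43055 as quality-control strains.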

Fusobacterium nucleatum [4] = assay: Antibacterial activity against Fusobacterium nucleatum by CLSI agar dilution method in presence of clavulanate
In short: (§3)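 Agar dilution per CLSI guidelines on nonduplicate anaerobic bloodstream isolates collected at NTUH, January to December 2006. Isolates were spotted by Steers replicator onto supplemented Brucella blood agar and incubated anaerobically for 48 h at 35°C. MIC was the lowest drug concentration that inhibited growth. B. fragilis ATCC 25285, B. thetaiotaomicron ATCC 29741 and E. lentum ATCC 43055 were run as QC in each run.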

Prevotella bivia [5] = assay: Antibacterial activity against Prevotella bivia assessed as resistant isolates by CLSI agar dilution method in presence of clavulanate; in short: as §1
Fusobacterium nucleatum [6] = assay: Antibacterial activity against Fusobacterium nucleatum assessed as susceptible isolates by CLSI agar dilution method in presence of clavulanate; in short: as §3
Phocaeicola vulgatus [7] = assay: Antibacterial activity against beta-lactamase producing Bacteroides vulgatus assessed as susceptible isolates by CLSI agar dilution method in presence of clavulanate; in short: as §2
Finegoldia magna [8] = assay: Antibacterial activity against beta-lactamase producing Finegoldia magna assessed as susceptible isolates by CLSI agar dilution method in presence of clavulanate; in short: as §2
Bacteroides uniformis [9] = assay: Antibacterial activity against beta-lactamase producing Bacteroides uniformis by CLSI agar dilution method in presence of clavulanate; in short: as §3
[10] = tested on: Fusobacterium necrophorum; assay: Antibacterial activity against Fusobacterium necrophorum assessed as resistant isolates by CLSI agar dilution method in presence of clavulanate; in short: as §1
[11] = tested on: Clostridium paraputrificum; assay: Antibacterial activity against beta-lactamase producing Clostridium paraputrificum assessed as resistant isolates by CLSI agar dilution method in presence of clavulanate; in short: as §1
Finegoldia magna [12] = assay: Antibacterial activity against beta-lactamase producing Finegoldia magna assessed as susceptible isolates by CLSI agar dilution method in presence of Tazobactam; in short: as §2
Prevotella intermedia = assay: Antibacterial activity against Prevotella intermedia assessed as susceptible isolates by CLSI agar dilution method in presence of Tazobactam; in short: as §3
Bacteroides caccae = assay: Antibacterial activity against beta-lactamase producing Bacteroides caccae assessed as susceptible isolates by CLSI agar dilution method in presence of Tazobactam; in short: as §3
[13] = tested on: Bacteroides thetaiotaomicron; assay: Antibacterial activity against beta-lactamase producing Bacteroides thetaiotaomicron by CLSI agar dilution method in presence of Tazobactam; in short: as §3
Bacteroides fragilis = assay: Antibacterial activity against Bacteroides fragilis assessed as susceptible isolates by CLSI agar dilution method in presence of Tazobactam; in short: as §3
[14] = tested on: Peptostreptococcus anaerobius; assay: Antibacterial activity against beta-lactamase producing Peptostreptococcus anaerobius assessed as susceptible isolates by CLSI agar dilution method in presence of Tazobactam; in short: as §2
Prevotella bivia [15] = assay: Antibacterial activity against Prevotella bivia assessed as susceptible isolates by CLSI agar dilution method
[16] = tested on: Prevotella melaninogenica; assay: Antibacterial activity against Prevotella melaninogenica assessed as resistant isolates by CLSI agar dilution method in presence of Tazobactam; in short: as §1
[17] = tested on: Bacteroides thetaiotaomicron; assay: Antibacterial activity against beta-lactamase producing Bacteroides thetaiotaomicron assessed as resistant isolates by CLSI agar dilution method
Prevotella bivia [18] = assay: Antibacterial activity against Prevotella bivia assessed as resistant isolates by CLSI agar dilution method in presence of Tazobactam; in short: as §1
Clostridium tertium = assay: Antibacterial activity against beta-lactamase producing Clostridium tertium by CLSI agar dilution method in presence of Tazobactam; in short: as §2
Prevotella buccae = assay: Antibacterial activity against Prevotella buccae by CLSI agar dilution method in presence of Tazobactam; conditions: Segatella buccae; in short: as §3
Phocaeicola vulgatus [19] = assay: Antibacterial activity against beta-lactamase producing Bacteroides vulgatus by CLSI agar dilution method
Finegoldia magna [20] = assay: Antibacterial activity against beta-lactamase producing Finegoldia magna by CLSI agar dilution method
[21] = tested on: Fusobacterium necrophorum; assay: Antibacterial activity against Fusobacterium necrophorum assessed as susceptible isolates by CLSI agar dilution method
Bacteroides uniformis [22] = assay: Antibacterial activity against beta-lactamase producing Bacteroides uniformis assessed as resistant isolates by CLSI agar dilution method in presence of Tazobactam; in short: as §1
[23] = tested on: Bacteroides thetaiotaomicron; assay: Antibacterial activity against beta-lactamase producing Bacteroides thetaiotaomicron assessed as resistant isolates by CLSI agar dilution method in presence of Tazobactam; in short: as §1
[24] = tested on: Peptoniphilus asaccharolyticus; assay: Antibacterial activity against beta-lactamase producing Peptoniphilus asaccharolyticus by CLSI agar dilution method
[25] = tested on: Peptostreptococcus anaerobius; assay: Antibacterial activity against beta-lactamase producing Peptostreptococcus anaerobius assessed as resistant isolates by CLSI agar dilution method in presence of Tazobactam; in short: as §1
[26] = tested on: Prevotella melaninogenica; assay: Antibacterial activity against Prevotella melaninogenica assessed as resistant isolates by CLSI agar dilution method
[27] = tested on: Prevotella melaninogenica; assay: Antibacterial activity against Prevotella melaninogenica by CLSI agar dilution method in presence of Tazobactam; in short: as §3
Fusobacterium mortiferum [28] = assay: Antibacterial activity against Fusobacterium mortiferum by CLSI agar dilution method
Clostridium septicum = assay: Antibacterial activity against beta-lactamase producing Clostridium septicum assessed as resistant isolates by CLSI agar dilution method
Bacteroides uniformis [29] = assay: Antibacterial activity against beta-lactamase producing Bacteroides uniformis by CLSI agar dilution method
Fusobacterium varium = assay: Antibacterial activity against Fusobacterium varium assessed as susceptible isolates by CLSI agar dilution method in presence of Tazobactam; in short: as §3
Parvimonas micra [30] = assay: Antibacterial activity against beta-lactamase producing Micromonas micros by CLSI agar dilution method in presence of Tazobactam; in short: as §2

CC1(C)S[C@@H]2[C@H](NC(=O)[C@H](N)c3ccc(O)cc3)C(=O)N2[C@H]1C(=O)O [AMOXICILLIN] showed an Activity [1] of 3%, an Activity (Fusobacterium mortiferum [2]) of 7% and an Activity (Parvimonas micra [3]) of 94%. For the same compound, the MIC50 (Fusobacterium nucleatum [4]) was 2 µg/mL, the MIC90 (Fusobacterium nucleatum [4]) was 4 µg/mL and the Activity (Prevotella bivia [5]) was 6%. For the same compound, the Activity (Fusobacterium nucleatum [6]) was 89%, the Activity (Phocaeicola vulgatus [7]) was 53% and the Activity (Finegoldia magna [8]) was 94%. For the same compound, the MIC50 (Bacteroides uniformis [9]) was 8 µg/mL, the MIC90 (Bacteroides uniformis [9]) was 32 µg/mL and the Activity [10] was 7%. The Activity [11] was 4%.
With CCN1CCN(C(=O)N[C@@H](C(=O)N[C@@H]2C(=O)N3[C@@H]2SC(C)(C)[C@@H]3C(=O)O)c2ccccc2)C(=O)C1=O [PIPERACILLIN] the Activity (Finegoldia magna [12]) was 97%, the Activity (Prevotella intermedia) was 100% and the Activity (Bacteroides caccae) was 96%. The MIC50 [13] was 8 µg/mL, the MIC90 [13] was 32 µg/mL and the Activity (Bacteroides fragilis) was 95%. The Activity [14] was 97%, the Activity (Prevotella bivia [15]) was 71% and the Activity [16] was 0%. The Activity [17] was 37%, the Activity (Prevotella bivia [18]) was 0% and the MIC50 (Clostridium tertium) was 0.5 µg/mL. For the same compound, the MIC90 (Clostridium tertium) was 2 µg/mL, the MIC (Prevotella buccae) was 0.03 µg/mL and the MIC50 (Prevotella buccae) was 0.03 µg/mL. For the same compound, the MIC90 (Prevotella buccae) was 1 µg/mL, the MIC50 (Phocaeicola vulgatus [19]) was over 128 µg/mL and the MIC90 (Phocaeicola vulgatus [19]) was over 128 µg/mL. The MIC50 (Finegoldia magna [20]) was 0.12 µg/mL (≈ 0.232 µM), the MIC90 (Finegoldia magna [20]) was 8 µg/mL (≈ 15.5 µM) and the Activity [21] was 90%. The Activity (Bacteroides uniformis [22]) was 4%, the Activity [23] was 0% and the MIC50 [24] was 0.12 µg/mL (≈ 0.232 µM). The MIC90 [24] was 8 µg/mL (≈ 15.5 µM), the Activity [25] was 0% and the Activity [26] was 22%. It also gave an MIC [27] of 0.03 µg/mL, an MIC50 [27] of 0.03 µg/mL and an MIC90 [27] of 1 µg/mL. It also gave an MIC50 (Fusobacterium mortiferum [28]) of 2 µg/mL (≈ 3.86 µM), an MIC90 (Fusobacterium mortiferum [28]) of 8 µg/mL (≈ 15.5 µM) and an Activity (Clostridium septicum) of 0%. It also gave an MIC50 (Bacteroides uniformis [29]) of over 128 µg/mL, an MIC90 (Bacteroides uniformis [29]) of over 128 µg/mL and an Activity (Fusobacterium varium) of 100%. It also gave an MIC (Parvimonas micra [30]) of 0.03 µg/mL, an MIC50 (Parvimonas micra [30]) of 0.03 µg/mL and an MIC90 (Parvimonas micra [30]) of 2 µg/mL.
